Source: ChEMBL document CHEMBL1151197, “Molecular-targeted antitumor agents: the Saururus cernuus dineolignans manassantin B and 4-O-demethylmanassantin B are potent inhibitors of hypoxia-activated HIF-1” (J Nat Prod, 2004)
The source made the active and inactive calls. No cut-off for these calls is given here.

Key:
Format in all cases: cell-based
T47D [1] = assay: Inhibition of hypoxia-induced nuclear HIF1 beta level in human T47D cells at 10 to 100 nM preincubated for 30 mins before addition of hypoxia measured after 4 hrs by Western blotting
Summary of the method: (§1)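 Seeded at 1.7 × 10^5 cells/cm2 overnight, T47D cells got 10 or 100 nM for 30 min, then 4 h of hypoxia or 10 µM 1,10-phenanthroline at 37 °C. Nuclear extracts prepared by NP-40 lysis and 500 mM KCl extraction, separated on 7% SDS-PAGE. Blots probed with anti-HIF-1α (1:500), stripped, reprobed for HIF-1β (1:1500); ABC/ECL detection, Ponceau-S loading check.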

[2] = molecular target: T1, Hypoxia inducible factors; HIF-1-alpha, HIF-2-alpha (Homo sapiens, UniProt Q16665+Q99814); assay: Inhibition of 1,10-phenathroline-induced HIF1 activation in human T47D cells after 16 hrs at >=10 nM by pTK-HRE3-luciferase reporter gene assay; design: scale not given: the % may be the effect or the level left
Summary of the method: (§2)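 T47D cells electroporated with pTK-HRE3-luc (140 V, 70 ms, 1 pulse), plated 4.5 × 10^4 cells/well, after 24 h given a dilution series for 30 min at 37 °C, then 10 µM 1,10-phenanthroline for 16 h at 37 °C. Luciferase read from cell lysates; quadruplicate wells. Specificity counter-screen used pGL3-Control-transfected cells.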

[3] = molecular target: Hypoxia-inducible factor 1-alpha (Homo sapiens) (UniProt Q16665); assay: Inhibition of hypoxia-induced nuclear HIF1 alpha level in human T47D cells at 10 to 100 nM preincubated for 30 mins before addition of hypoxia measured after 4 hrs by Western blotting; summary of the method: as §1
Sequence of Hypoxia-inducible factor 1-alpha (Homo sapiens) (Q16665 whole entry, looked up): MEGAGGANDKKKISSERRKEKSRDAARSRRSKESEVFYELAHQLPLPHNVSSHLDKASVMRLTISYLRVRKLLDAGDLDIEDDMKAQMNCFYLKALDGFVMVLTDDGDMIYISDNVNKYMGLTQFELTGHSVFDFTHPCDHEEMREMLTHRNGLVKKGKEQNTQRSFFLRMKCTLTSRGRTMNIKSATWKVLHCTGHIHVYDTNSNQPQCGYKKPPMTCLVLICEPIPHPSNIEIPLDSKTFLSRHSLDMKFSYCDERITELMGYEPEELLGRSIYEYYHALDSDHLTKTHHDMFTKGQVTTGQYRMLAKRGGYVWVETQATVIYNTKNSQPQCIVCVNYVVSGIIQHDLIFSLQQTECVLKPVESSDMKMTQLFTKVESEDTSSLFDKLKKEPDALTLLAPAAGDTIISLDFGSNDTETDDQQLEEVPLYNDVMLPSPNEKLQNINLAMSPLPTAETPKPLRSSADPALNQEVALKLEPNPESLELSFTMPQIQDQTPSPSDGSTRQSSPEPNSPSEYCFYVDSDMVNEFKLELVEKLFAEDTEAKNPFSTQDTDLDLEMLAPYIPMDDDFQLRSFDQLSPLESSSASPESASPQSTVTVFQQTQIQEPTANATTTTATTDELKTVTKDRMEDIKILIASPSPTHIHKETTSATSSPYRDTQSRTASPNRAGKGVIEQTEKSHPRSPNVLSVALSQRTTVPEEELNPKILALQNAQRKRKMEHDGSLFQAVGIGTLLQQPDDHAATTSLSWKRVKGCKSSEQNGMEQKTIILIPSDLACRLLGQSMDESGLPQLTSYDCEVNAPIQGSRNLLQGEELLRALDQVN

[4] = molecular target: T1, Hypoxia inducible factors; HIF-1-alpha, HIF-2-alpha; assay: Inhibition of hypoxia-induced HIF1 activation in human T47D cells at 10 nM after 16 hrs by pTK-HRE3-luciferase reporter gene assay
Summary of the method: (§3)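 Reporter: T47D cells electroporated with pTK-HRE3-luc (140 V, 70 ms, 1 pulse), plated 4.5 × 10^4 cells/well, after 24 h pretreated with serial dilutions for 30 min at 37 °C, then hypoxia (1% O2/5% CO2/94% N2) for 16 h at 37 °C. Luciferase read from lysates; triplicate wells, means ± SD. pGL3-Control cells run as counter-screen.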

[5] = molecular target: T1, Hypoxia inducible factors; HIF-1-alpha, HIF-2-alpha; assay: Inhibition of 1,10-phenathroline-induced HIF1 activation in human T47D cells after 16 hrs at >=30 nM by pTK-HRE3-luciferase reporter gene assay; design: scale not given: the % may be the effect or the level left; summary of the method: as §2
T47D [6] = assay: Inhibition of 1,10-phenathroline-induced nuclear HIF1 beta level in human T47D cells at 10 to 100 nM preincubated for 30 mins before addition of 1,10-phenathroline measured after 4 hrs by Western blotting; summary of the method: as §1
[7] = molecular target: Hypoxia-inducible factor 1-alpha (Homo sapiens) (UniProt Q16665); assay: Inhibition of 1,10-phenathroline-induced nuclear HIF1 alpha level in human T47D cells at 10 to 100 nM preincubated for 30 mins before addition of 1,10-phenathroline measured after 4 hrs by Western blotting; summary of the method: as §1
T47D [8] = assay: Inhibition of hypoxia-induced VEGF production in human T47D cells after 16 hrs by ELISA
Summary of the method: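 T47D cells at 3 × 10^4 cells/well, 30 min compound pretreatment, then 16 h hypoxia (1% O2). Secreted VEGF measured in conditioned medium by sandwich ELISA (OD450, 540 nm correction) against a standard curve. Values normalized to viable cell number from Neutral Red uptake (OD540 minus 630 nm, cell-number standard curve). Quadruplicate; mean ± SEM; ANOVA with Fisher's PLSD.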

[9] = molecular target: T1, Hypoxia inducible factors; HIF-1-alpha, HIF-2-alpha; assay: Inhibition of hypoxia-induced HIF1 activation in human T47D cells after 16 hrs by pTK-HRE3-luciferase reporter gene assay; summary of the method: as §3
[10] = molecular target: T1, Hypoxia inducible factors; HIF-1-alpha, HIF-2-alpha; assay: Inhibition of hypoxia-induced HIF1 activation in human T47D cells at 100 nM after 16 hrs by pTK-HRE3-luciferase reporter gene assay; summary of the method: as §3

Row | Activity [2] [%] | Activity [3] | Activity [4] | Activity [5] [%] | Activity [7] | IC50 [9] [nM] | Activity [10] | Structure (SMILES) | Activity (T47D [1]) | Activity (T47D [6]) | Activity (T47D [8])
1 | < 50 | Active | Active | < 50 | inactive | 3 | – | COc1ccc([C@@H](O)[C@@H](C)Oc2ccc([C@H]3O[C@H](c4ccc(O[C@H](C)[C@H](O)c5ccc6c(c5)OCO6)c(OC)c4)[C@H](C)[C@H]3C)cc2OC)cc1OC (relative stereo) [MANASSANTIN B] | inactive | inactive | Active
2 | < 50 | – | – | < 50 | – | 30 | Active | COc1cc([C@@H](O)[C@@H](C)Oc2ccc([C@H]3O[C@H](c4ccc(O[C@H](C)[C@H](O)c5ccc6c(c5)OCO6)c(OC)c4)[C@H](C)[C@H]3C)cc2OC)ccc1O (mixture of isomers) [4-O-DEMETHYLMANASSANTIN B] | – | – | Active
